Experiments:
P388 [1] = experiment: In vitro antitumor activity against murine doxorubicin resistant P388 cell line at 72 h; type: functional; conditions: Mus musculus, P388, 72 h; read-out: ID50 (the source's name)
Adenosine deaminase [2] = biological target: T1, Adenosine deaminase (Homo sapiens, UniProt P00813); experiment: Inhibition constant (Ki) against Human erythrocyte adenosine deaminase
T1 sequence (P00813 whole entry): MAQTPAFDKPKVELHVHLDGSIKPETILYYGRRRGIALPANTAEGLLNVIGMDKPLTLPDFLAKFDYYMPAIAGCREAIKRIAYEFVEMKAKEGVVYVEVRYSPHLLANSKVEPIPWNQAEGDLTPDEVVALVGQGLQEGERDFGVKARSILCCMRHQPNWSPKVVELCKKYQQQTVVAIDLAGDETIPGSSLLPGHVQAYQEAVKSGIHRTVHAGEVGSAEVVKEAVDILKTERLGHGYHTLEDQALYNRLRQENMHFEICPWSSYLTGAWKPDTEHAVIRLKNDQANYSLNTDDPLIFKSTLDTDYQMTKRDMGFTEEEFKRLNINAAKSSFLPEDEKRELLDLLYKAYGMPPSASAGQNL

L1210 = experiment: In vitro antitumor activity against murine L1210 cell line at 72 h; type: functional; conditions: Mus musculus, L1210, 72 h; read-out: ID50 (the source's name)
KB [3] = experiment: In vitro antitumor activity against human KB cell line at 144 h; type: functional; conditions: read-out: ID50 (the source's name)
Method in brief: (§1)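 Human HeLa (cervix carcinoma) and KB (oral epidermoid carcinoma) monolayers in Eagle's MEM with nonessential amino acids, Earle's BSS, 10% fetal calf serum and penicillin/streptomycin/kanamycin. Exponentially growing cells (5×10^5) were exposed to varying drug concentrations for 72 or 144 h and counted by Coulter counter. ID50 is the concentration giving 50% growth inhibition versus untreated controls.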

HeLa [4] = experiment: In vitro antitumor activity against human HeLa cell line at 72 h; type: functional; conditions: read-out: ID50 (the source's name); method in brief: as §1
P388 [5] = experiment: In vitro antitumor activity against murine P388 cell line at 72 h; type: functional; conditions: Mus musculus, P388, 72 h; read-out: ID50 (the source's name)
HeLa [6] = experiment: In vitro antitumor activity against human HeLa cell line at 144 h; type: functional; conditions: read-out: ID50 (the source's name); method in brief: as §1
KB [7] = experiment: In vitro antitumor activity against human KB cell line at 72 h; type: functional; conditions: read-out: ID50 (the source's name); method in brief: as §1
Adenosine deaminase [8] = biological target: T2, Adenosine deaminase (Bos taurus, UniProt P56658); experiment: Inhibition constant (Ki) against calf intestine adenosine deaminase
T2 sequence (P56658 whole entry): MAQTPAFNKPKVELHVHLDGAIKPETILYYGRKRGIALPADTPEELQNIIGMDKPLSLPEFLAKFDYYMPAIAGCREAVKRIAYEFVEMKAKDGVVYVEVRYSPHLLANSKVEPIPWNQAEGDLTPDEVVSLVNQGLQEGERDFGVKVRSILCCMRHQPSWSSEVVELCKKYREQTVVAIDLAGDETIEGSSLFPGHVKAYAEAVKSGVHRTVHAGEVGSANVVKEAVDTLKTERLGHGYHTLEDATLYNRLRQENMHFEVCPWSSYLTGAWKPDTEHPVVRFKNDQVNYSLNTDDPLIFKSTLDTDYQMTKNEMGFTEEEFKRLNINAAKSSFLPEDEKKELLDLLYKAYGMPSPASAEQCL

P388 [9] = experiment: In vitro antitumor activity against murine doxorubicin-resistant P388 cell line at 72 h; type: functional; conditions: Mus musculus, P388, 72 h; read-out: ID50 (the source's name)
HeLa [10] = experiment: In vitro antitumor activity against human HeLa cell line at 144 hr; type: functional; conditions: read-out: ID50 (the source's name); method in brief: as §1

Ki (Adenosine deaminase [2])	IC50 (L1210)	IC50 (KB [3])	IC50 (HeLa [4])	IC50 (P388 [5])	IC50 (KB [7])	Ki (Adenosine deaminase [8])	IC50 (P388 [9])	IC50 (HeLa [10])	SMILES	IC50 (P388 [1])	IC50 (HeLa [6])
0.0043 µM	22.9 µM	46.3 µM	179 µM	27.2 µM	81.6 µM	–	–	–	CCCCCC[C@@H]([C@@H](C)O)n1cnc2c(N)ncnc21 [EHNA]	13.4 µM	23.4 µM
180 µM	18.4 µM	8.5 µM	60.4 µM	20.7 µM	20.7 µM	400 µM	–	–	CCCCCCC(C(C)O)n1ccc2c(N)ncnc21 (centres undefined)	3.8 µM	4.7 µM
–	23.6 µM	25.4 µM	46 µM	12.7 µM	89.8 µM	–	10.8 µM	27.7 µM	Nc1ncnc2c1ncn2[C@@H]1O[C@H](CO)[C@@H](O)[C@@H]1O [VIDARABINE]	–	–
15 µM	26.8 µM	30.1 µM	38.3 µM	62.9 µM	32.8 µM	71 µM	47.9 µM	18.6 µM	CCCCCCC(C(C)O)n1cnc2c(N)cccc21 (centres undefined)	–	–

SMILES	Ki (Adenosine deaminase [2])	IC50 (L1210)	IC50 (KB [3])	IC50 (HeLa [4])	IC50 (P388 [5])	IC50 (KB [7])	Ki (Adenosine deaminase [8])	IC50 (P388 [9])	IC50 (HeLa [10])	IC50 (P388 [1])	IC50 (HeLa [6])
CCCCCCC(C(C)O)n1cnc2c(N)nccc21 (centres undefined)	0.0063 µM	18.6 µM	5.5 µM	142 µM	21.8 µM	31.9 µM	–	–	–	19.2 µM	18.6 µM
CCCCCCC(C(C)O)n1cnc2c(N)ccnc21 (centres undefined)	0.12 µM	49.1 µM	30 µM	112 µM	98.2 µM	49.1 µM	–	–	–	38.2 µM	21.8 µM

Source: ChEMBL document CHEMBL1124034, “Adenosine deaminase inhibitors. Synthesis and biological activity of deaza analogues of erythro-9-(2-hydroxy-3-nonyl)adenine” (J Med Chem, 1988)
